Measurements from different studies.
Target: Cyclin-dependent kinase 5 (CDK5, Homo sapiens, UniProt Q00535)

Structure (SMILES) | read-out | technique | concentration | remaining binding [%]
FC(F)(F)Oc1cccc(-c2cnc3ccc(-c4ccncc4)nn23)c1 | cell-free assay | competition with immobilised ligand | 5 µM | 93
C=CC(=O)N1CCC(C(=O)NCC(=O)N2CCN(c3nc(-c4cnc(N)nc4C(F)F)nc(N4CCOCC4)n3)CC2)CC1 | binding | competition with immobilised ligand | 1 µM | 100
CSc1cccnc1N1CCN(Cc2nc3ccccc3[nH]2)CC1 | cell-free assay | competition with immobilised ligand | 1 µM | 99
CCN1CCN(Cc2ccc(C(=O)Nc3ccc(C)c(Oc4ccc5c(c4)CC(=O)N5)c3)cc2C(F)(F)F)CC1 | binding | competition with immobilised ligand | 1 µM | 100
c1cnn2ncc(-c3ccnc(N4CCC45COC5)n3)c2c1 | binding |  | 1 µM | 99
O=C(Nc1c[nH]nc1C(=O)NC1CCNCC1)c1cc(F)cc(F)c1 | binding | competition with immobilised ligand | 1 µM | 100
CN(c1nccc(-c2cnn3ncccc23)n1)C1CC1 | binding |  | 1 µM | 100
O=C(c1ccc(Nc2nccc(-c3cc4ccccc4s3)n2)cc1)N1CCC(N2CCCC2)CC1 | binding | competition with immobilised ligand | 1 µM | 92
F[C@@H]1CCN(c2nccc(-c3cnn4ncccc34)n2)C1 | binding |  | 1 µM | 100
CCCCN(CCCC)C(=O)CN1C[C@@H](c2cc(OC)c3c(c2)OCO3)[C@H](C(=O)O)[C@H]1CC(C)(C)CCC | cell-free assay | competition with immobilised ligand | 1 µM | 97.7
O=C(NCCCN1CCOCC1)c1ccc(Nc2ncc(Cl)c(-c3ccc(Cl)s3)n2)cc1 | binding | competition with immobilised ligand | 1 µM | 42
COc1ncc2cc3ccccc3nc2c1C#N | cell-free assay | competition with immobilised ligand | 5 µM | 100
Cc1cnn2ncc(-c3ccnc(N(C)C)n3)c2c1 | binding |  | 1 µM | 100
CNCc1ccccc1-c1csc([C@@H](C)Nc2nc(C)nc3cc(OC)c(OC)cc23)c1 | cell-free assay | competition with immobilised ligand | 1 µM | 78
C[C@H]1CCN(c2nccc(-c3cnn4ncccc34)n2)C1 | binding |  | 1 µM | 97
C[C@@H]1CN(c2cc(-c3n[nH]c4ccc(OC5(C)CC5)cc34)ncn2)C[C@H](C)O1 | cell-free assay | competition with immobilised ligand | 0.1 µM | 100
CNC(=O)[C@@H]1CC[C@@H](n2c(-c3ccc4cnccc4c3)nc3ccc(C(=O)NCc4cccc(C(N)=O)c4)cc32)C1 | binding | competition with immobilised ligand | 1 µM | 89
CC1=C(C#N)C(c2ccc3c(c2)c(NC(=O)c2ccccc2C)nn3C)C(C#N)=C(C)N1 | cell-free assay | competition with immobilised ligand | 1 µM | 87
CN(CCCC(F)(F)F)c1nccc(-c2cnn3ncccc23)n1 | binding |  | 1 µM | 96
O=c1nc(-c2ccccn2)sc2ccccc12 | binding | competition with immobilised ligand | 1 µM | 85
O=C(NCCCN1CCOCC1)c1ccc(Nc2nccc(-c3cc4ccccc4s3)n2)cc1 | binding | competition with immobilised ligand | 1 µM | 84
CC1CCCN1c1nccc(-c2cnn3ncccc23)n1 (stereo not shown) | binding |  | 1 µM | 96
